Source: ChEMBL document CHEMBL1165950, “Design and synthesis of new potent anticancer pyrazoles with high FLT3 kinase inhibitory selectivity” (Bioorg Med Chem, 2010)

Experiments:
Assay type in all cases: functional
[1] = Growth inhibition of human […] cells after 48 hrs by sulforhodamine B assay; conditions: for CC50: read-out: LC50 (the source's name)
Summary of the method: (§1)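 NCI 60-cell screen, five-dose mode. Cells grown in RPMI 1640 with 5% FBS and 2 mM L-glutamine and plated at 5000-40,000 cells/well according to doubling time. After 24 h preincubation, a Tz plate was TCA-fixed. Five concentrations (10-fold or 1/2 log dilutions) were applied for 48 h at 37 °C. SRB staining read at 515 nm. IC50 taken from [(Ti-Tz)/(C-Tz)]×100 = 50.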

[2] = system: SW-620; experiment: Cytotoxicity against human SW620 cells assessed as cell growth at 1 uM after 48 hrs by sulforhodamine B assay; conditions: SW-620, 48 h, read-out: Activity
[3] = system: SNB-75; experiment: Growth inhibition of human SNB75 cells after 48 hrs by sulforhodamine B assay; conditions: SNB-75, 48 h; for CC50: read-out: LC50 (the source's name); summary of the method: as §1
[4] = system: A498; experiment: Cytotoxicity against human A498 cells assessed as cell growth at 1 uM after 48 hrs by sulforhodamine B assay; conditions: A498, 48 h, read-out: Activity
Summary of the method: (§2)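 NCI-60 five-dose screen. Cells were grown in RPMI 1640 with 5% FBS and 2 mM L-glutamine, plated at 5000–40,000 cells/well and preincubated for 24 h. Time-zero plates were TCA-fixed. DMSO-solubilized drug was added at five concentrations (10-fold or ½-log serial dilutions) for 48 h at 37 °C, 5% CO2. Cells were TCA-fixed, stained with 0.4% SRB and read at 515 nm. Percent growth used time-zero, control and test absorbances.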

[5] = system: NCI-H460; experiment: Growth inhibition of human NCI-H460 cells after 48 hrs by sulforhodamine B assay; conditions: NCI-H460, 48 h; for CC50: read-out: LC50 (the source's name); summary of the method: as §1
[6] = system: PC-3; experiment: Cytotoxicity against human PC3 cells assessed as cell growth at 0.01 uM after 48 hrs by sulforhodamine B assay; conditions: PC-3, 48 h, read-out: Activity
[7] = system: UACC-257; experiment: Cytotoxicity against human UACC257 cells assessed as cell growth at 100 nM after 48 hrs by sulforhodamine B assay; conditions: UACC-257, 48 h, read-out: Activity
[8] = system: SN12C; experiment: Cytotoxicity against human SN12C cells assessed as cell growth at 0.001 uM after 48 hrs by sulforhodamine B assay; conditions: read-out: Activity
[9] = Growth inhibition of human NCI60 cells at 10 uM after 48 hrs by sulforhodamine B assay relative to control; conditions: NCI60, 48 h, read-out: GI
Summary of the method: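 Single-dose NCI screen at 10 µM across the 60-line panel, 48 h exposure at 37 °C after a 24 h preincubation. Adherent cells were fixed with cold TCA and stained with 0.4% SRB, and absorbance was read at 515 nm. Inhibition % was taken as 100 minus growth %, and the mean across all lines was reported.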

[10] = system: K562; experiment: Cytotoxicity against human K562 cells assessed as cell growth at 10 uM after 48 hrs by sulforhodamine B assay; conditions: K562, 48 h, read-out: Activity
[11] = system: SK-MEL-2; experiment: Cytotoxicity against human SK-MEL-2 cells assessed as cell growth at 0.01 uM after 48 hrs by sulforhodamine B assay; conditions: SK-MEL-2, 48 h, read-out: Activity
[12] = system: CCRF-CEM; experiment: Cytotoxicity against human CCRF-CEM cells assessed as cell growth at 10 uM after 48 hrs by sulforhodamine B assay; conditions: read-out: Activity; summary of the method: as §2
[13] = system: EKVX; experiment: Cytotoxicity against human EKVX cells assessed as cell growth at 10 uM after 48 hrs by sulforhodamine B assay; conditions: read-out: Activity
[14] = system: SW-620; experiment: Cytotoxicity against human SW620 cells assessed as cell growth at 0.01 uM after 48 hrs by sulforhodamine B assay; conditions: SW-620, 48 h, read-out: Activity
[15] = system: NCI/ADR-RES; experiment: Cytotoxicity against human NCI/ADR-RES cells assessed as cell growth at 10 uM after 48 hrs by sulforhodamine B assay; conditions: read-out: Activity
[16] = system: NCI-H322M; experiment: Growth inhibition of human NCI-H322M cells after 48 hrs by sulforhodamine B assay; conditions: for CC50: read-out: LC50 (the source's name); summary of the method: as §1
[17] = system: UACC-257; experiment: Cytotoxicity against human UACC257 cells assessed as cell growth at 10 uM after 48 hrs by sulforhodamine B assay; conditions: UACC-257, 48 h, read-out: Activity
[18] = system: U-251; experiment: Cytotoxicity against human U251 cells assessed as cell growth at 0.001 uM after 48 hrs by sulforhodamine B assay; conditions: U-251, 48 h, read-out: Activity
[19] = system: SF-295; experiment: Cytotoxicity against human SF295 cells assessed as cell growth at 0.01 uM after 48 hrs by sulforhodamine B assay; conditions: SF-295, 48 h, read-out: Activity
[20] = system: SK-MEL-2; experiment: Cytotoxicity against human SK-MEL-2 cells assessed as cell growth at 100 nM after 48 hrs by sulforhodamine B assay; conditions: SK-MEL-2, 48 h, read-out: Activity
[21] = system: MDA-MB-435; experiment: Cytotoxicity against human MDA-MB-435 cells assessed as cell growth at 10 uM; conditions: read-out: Activity
Summary of the method: (§3)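 NCI-60 screen: cells grown in RPMI 1640 with 5% FBS and 2 mM L-glutamine, plated at 5000–40,000 cells/well according to doubling time, and preincubated 24 h at 37 °C, 5% CO2. The single 10 µM dose (DMSO stock) was added, then incubated 48 h. Cells were TCA-fixed and stained with 0.4% SRB, read at 515 nm, and growth % calculated against time-zero and control plates.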

[22] = system: OVCAR-3; experiment: Cytotoxicity against human OVCAR-3 cells assessed as cell growth at 100 nM after 48 hrs by sulforhodamine B assay; conditions: OVCAR-3, 48 h, read-out: Activity
[23] = system: SF-539; experiment: Cytotoxicity against human SF539 cells assessed as cell growth at 0.001 uM after 48 hrs by sulforhodamine B assay; conditions: SF-539, 48 h, read-out: Activity
[24] = system: NCI-H23; experiment: Cytotoxicity against human NCI-H23 cells assessed as cell growth at 10 uM; conditions: read-out: Activity; summary of the method: as §3
[25] = system: KM12; experiment: Cytotoxicity against human KM12 cells assessed as cell growth at 10 uM after 48 hrs by sulforhodamine B assay; conditions: KM12, 48 h, read-out: Activity
[26] = system: NCI-H522; experiment: Cytotoxicity against human NCI-H522 cells assessed as cell growth at 10 uM; conditions: read-out: Activity; summary of the method: as §3
[27] = system: NCI/ADR-RES; experiment: Cytotoxicity against human NCI/ADR-RES cells assessed as cell growth at 100 nM after 48 hrs by sulforhodamine B assay; conditions: read-out: Activity
[28] = system: SK-MEL-5; experiment: Cytotoxicity against human SK-MEL-5 cells assessed as cell growth at 10 uM; conditions: read-out: Activity; summary of the method: as §3
[29] = system: KM12; experiment: Cytotoxicity against human KM12 cells assessed as cell growth at 1 uM after 48 hrs by sulforhodamine B assay; conditions: KM12, 48 h, read-out: Activity
[30] = system: UACC-257; experiment: Cytotoxicity against human UACC257 cells assessed as cell growth at 10 uM; conditions: read-out: Activity; summary of the method: as §3
[31] = system: LOX IMVI; experiment: Growth inhibition of human LOXIMVI cells after 48 hrs by sulforhodamine B assay; conditions: for CC50: read-out: LC50 (the source's name); summary of the method: as §1
[32] = system: SF-295; experiment: Cytotoxicity against human SF295 cells assessed as cell growth at 10 uM; conditions: read-out: Activity; summary of the method: as §3
[33] = system: SR; experiment: Cytotoxicity against human SR cells assessed as cell growth at 10 uM; conditions: read-out: Activity; summary of the method: as §3

Structure (SMILES): COc1cc(C)cc(-c2nn(CC#N)cc2-c2ccnc(-c3ccc(N(C)C)cc3)c2)c1
- GI50 [1]: 1.36 µM
- TGI [1]: 10.7 µM
- CC50 [1]: > 100 µM
- growth at 1 µM [2]: 19%
- GI50 [3]: 0.286 µM
- TGI [3]: 0.848 µM
- CC50 [3]: > 100 µM
- growth at 1 µM [4]: -26%
- CC50 [5]: 94.7 µM
- growth at 0.01 µM [6]: 96%
- growth at 0.1 µM [7]: 28%
- growth at 0.001 µM [8]: 100%
- inhibition of growth at 10 µM [9]: 92.3%
- growth at 10 µM [10]: 3%
- growth at 0.01 µM [11]: 116%
- growth at 10 µM [12]: 10%
- growth at 10 µM [13]: 23%
- growth at 0.01 µM [14]: 90%
- growth at 10 µM [15]: -10%
- TGI [16]: > 1 µM
- CC50 [16]: > 100 µM
- growth at 10 µM [17]: 13%
- growth at 0.001 µM [18]: 94%
- growth at 0.01 µM [19]: 94%
- growth at 0.1 µM [20]: 50%
- growth at 10 µM [21]: -22.6%
- growth at 0.1 µM [22]: -51%
- growth at 0.001 µM [23]: 102%
- growth at 10 µM [24]: -3.77%
- growth at 10 µM [25]: -70%
- growth at 10 µM [26]: -14.9%
- growth at 0.1 µM [27]: -22%
- growth at 10 µM [28]: 2.26%
- growth at 1 µM [29]: -37%
- growth at 10 µM [30]: 68.2%
- GI50 [31]: 0.681 µM
- TGI [31]: 14.8 µM
- CC50 [31]: > 100 µM
- growth at 10 µM [32]: -8.52%
- growth at 10 µM [33]: 9.06%

Structure (SMILES): Cc1cc(O)cc(-c2nn(CC#N)cc2-c2ccnc(-c3ccc(N(C)C)cc3)c2)c1
- GI50 [1]: 3.71 µM
- TGI [1]: 22.2 µM
- CC50 [1]: > 100 µM
- growth at 1 µM [2]: 10%
- GI50 [3]: 1.86 µM
- TGI [3]: 5.94 µM
- CC50 [3]: > 100 µM
- growth at 1 µM [4]: 5%
- GI50 [5]: 2.79 µM
- TGI [5]: 10.2 µM
- CC50 [5]: 70.5 µM
- growth at 0.01 µM [6]: 92%
- growth at 0.1 µM [7]: 83%
- growth at 0.001 µM [8]: 97%
- inhibition of growth at 10 µM [9]: 65.3%
- growth at 10 µM [10]: -6%
- growth at 0.01 µM [11]: 108%
- growth at 10 µM [12]: 7%
- growth at 10 µM [13]: -1%
- growth at 0.01 µM [14]: 90%
- growth at 10 µM [15]: -4%
- GI50 [16]: 6.08 µM
- TGI [16]: 59.8 µM
- CC50 [16]: > 100 µM
- growth at 10 µM [17]: -25%
- growth at 0.001 µM [18]: 101%
- growth at 0.01 µM [19]: 89%
- growth at 0.1 µM [20]: 112%
- growth at 10 µM [21]: -43.2%
- growth at 0.1 µM [22]: 85%
- growth at 0.001 µM [23]: 97%
- growth at 10 µM [24]: 35.9%
- growth at 10 µM [25]: -97%
- growth at 10 µM [26]: 14.5%
- growth at 0.1 µM [27]: 91%
- growth at 10 µM [28]: -16.3%
- growth at 1 µM [29]: -9%
- growth at 10 µM [30]: 54.1%
- GI50 [31]: 5.13 µM
- TGI [31]: 17.8 µM
- CC50 [31]: 47.7 µM
- growth at 10 µM [32]: 56.9%
- growth at 10 µM [33]: 20.5%

Structure (SMILES): COc1cc(C)cc(-c2c(-c3ccnc(-c4ccc(N(C)C)cc4)c3)cnn2CC#N)c1
- GI50 [1]: 0.266 µM
- TGI [1]: 1.96 µM
- CC50 [1]: > 100 µM
- growth at 1 µM [2]: 11%
- GI50 [3]: 0.0694 µM
- TGI [3]: > 100 µM
- CC50 [3]: > 100 µM
- growth at 1 µM [4]: 17%
- GI50 [5]: 0.0577 µM
- TGI [5]: 0.282 µM
- CC50 [5]: 4.99 µM
- growth at 0.01 µM [6]: 30%
- growth at 0.1 µM [7]: 41%
- growth at 0.001 µM [8]: 97%
- inhibition of growth at 10 µM [9]: 88.4%
- growth at 10 µM [10]: -5%
- growth at 0.01 µM [11]: 66%
- growth at 10 µM [12]: 8%
- growth at 10 µM [13]: 2%
- growth at 0.01 µM [14]: 69%
- growth at 10 µM [15]: 3%
- GI50 [16]: 0.331 µM
- TGI [16]: > 100 µM
- CC50 [16]: > 100 µM
- growth at 10 µM [17]: 18%
- growth at 0.001 µM [18]: 95%
- growth at 0.01 µM [19]: 56%
- growth at 0.1 µM [20]: 14%
- growth at 10 µM [21]: -14.7%
- growth at 0.1 µM [22]: -20%
- growth at 0.001 µM [23]: 104%
- growth at 10 µM [24]: -10.3%
- growth at 10 µM [25]: -49%
- growth at 10 µM [26]: -23.6%
- growth at 0.1 µM [27]: 2%
- growth at 10 µM [28]: -18.4%
- growth at 1 µM [29]: -43%
- growth at 10 µM [30]: 83.8%
- GI50 [31]: 0.0668 µM
- TGI [31]: > 100 µM
- CC50 [31]: > 100 µM
- growth at 10 µM [32]: 4.06%
- growth at 10 µM [33]: -6.91%
